Shown are actives, neighbours in structure and some others; about 6.6% of the full set was active somewhere.
M1 antagonist: antagonists of rat M1 muscarinic receptor | Muscarinic acetylcholine receptor M1 (Rattus norvegicus), P08482 | AID 628, 2007 | actives 3.4% (n = 64,000) | CHO-M1 cells, Fluo-4 calcium, ACh EC80 antagonist mode; active compounds read low | B-score at 10 µM;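 active = calcium fluorescence response, raw or row-and-column corrected B-score, differing from the plate sample mean either way at a set confidence level, mostly lower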
M1 agonist: M1 muscarinic receptor agonists, primary screen, CHO-M1 cells, Fluo-4 calcium, agonist mode | Fluo-4 calcium fluorescence; active compounds read high | B-score at 10 µM | actives 3% (n = 64,000);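 active = fluorescence rise, raw or as B-score row- and column-corrected plate score, outside the 99.7% band of its plate's samples, either direction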
JNK3 inh: JNK3 kinase activity inhibitors, primary screen, biochemical, human, purified enzyme; inhibition, % at 8 µM; HTS; Mitogen-activated protein kinase 10 (Homo sapiens), P53779; actives 0.61% (n = 60,000); in the data active = inhibition above about 17%;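 also: 0% = DMSO and 100% = reference inhibitor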
Target sequence (P53779 whole entry, looked up): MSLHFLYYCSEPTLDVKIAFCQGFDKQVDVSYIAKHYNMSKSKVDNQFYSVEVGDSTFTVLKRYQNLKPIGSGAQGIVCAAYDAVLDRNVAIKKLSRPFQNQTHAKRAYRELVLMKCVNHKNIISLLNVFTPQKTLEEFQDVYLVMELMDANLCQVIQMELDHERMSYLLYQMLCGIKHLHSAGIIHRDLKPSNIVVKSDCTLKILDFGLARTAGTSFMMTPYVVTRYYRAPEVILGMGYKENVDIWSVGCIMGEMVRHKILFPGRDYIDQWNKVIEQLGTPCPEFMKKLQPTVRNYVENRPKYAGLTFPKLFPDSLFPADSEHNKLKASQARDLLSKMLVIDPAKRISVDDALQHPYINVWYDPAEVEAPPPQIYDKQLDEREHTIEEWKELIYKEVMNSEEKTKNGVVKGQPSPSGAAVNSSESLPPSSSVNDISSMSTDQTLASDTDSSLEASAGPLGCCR
HER2 expr 66K: inhibitors of Her2 protein expression, primary screen, SKBR-3 cells, AlphaScreen, 66K library; Receptor tyrosine-protein kinase erbB-2 (Homo sapiens), P04626; SKBR-3 HER2 protein level, 18-24 h; active compounds read low; HER2 level % of control, % at 10 µM; actives 0.69% (n = 65,000);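 active = HER2 level under 5% of the carrier-only control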;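 also: 100% = DMSO carrier and 0% = 500 nM PU-H71 HSP90 inhibitor; lower value means stronger loss of Her2 protein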
BAP1 block: inhibitors of BAP1 deubiquitinase, primary screen, biochemical, Ub-AMC fluorescence, kinetic; Ubiquitin carboxyl-terminal hydrolase BAP1 (Homo sapiens), Q92560; recombinant BAP1, Ub-AMC hydrolysis fluorescence kinetic; active compounds read low; calls only at 20 µM; actives 0.48% (n = 72,000);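 active = activity remaining at or below 50% of control, provided the compound also passes the data quality filters; inactive = the rest, including low values that fail the filters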;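 also: 100% = DMSO wells rate and 0% = substrate alone blank rate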
HEK293 NFkB inh: inhibitors of PMA/ionomycin-induced NF-kB reporter, primary screen, antigen receptor NF-kB inhibitor project, cell-based, HEK-293 luciferase reporter, luminescence | AID 465, 2006 | inhibition, % at 3 µM | actives 0.21% (n = 62,000) | HEK-293 NF-kB luciferase reporter;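 active = inhibition above the mean of all tested compounds plus 3 SD, cut at about 40% in these data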;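 also: 0% = stimulated DMSO wells and 100% = 10 µM reference inhibitor 5653914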
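Signal: luciferase luminescence; Material: HEK-293 cells with stable firefly luciferase reporter driven by four HIV NF-kB elements; Probe or stimulus: PMA with ionomycin; Replication: tested once; Times: 1 h compound pretreatment, then 16 h stimulation at 37 °C, 5% CO2; Benchmarks: DMSO and 10 µM reference inhibitor; Evaluation: per-plate % inhibition versus controls.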
M1 antag conf: rat M1 muscarinic receptor antagonists, confirmation, CHO cells, Fluo-4 calcium, duplicate. ACh EC80 antagonism; active compounds read low. actives 43% (n = 1,700). calcium response (max-min fluorescence) at 10 µM. shares compounds with M1 antagonist. AID 677, 2007;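 active = calcium response below the same-plate mean of wells given acetylcholine alone at its 80%-effect dose, minus 3 SD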;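 also: raw fluorescence intensity difference in arbitrary instrument units and not normalized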
mGluR4 antag: human mGluR4 response to M1 antagonist hits, M1 allosteric modulator project, cell-based, antagonist mode, secondary assay 1 | shares compounds with M1 antagonist | CHO-mGluR4 calcium flux, Fluo-4 fluorescence, glutamate EC80; active compounds read low | fluorescence response (max-min) at 10 µM | actives 0.9% (n = 1,700) | AID 678, 2007;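 active = fluorescence response below the plate's average for near-maximal glutamate wells, less 3 SD of those wells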;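 also: raw unnormalized fluorescence span taken in the window right after glutamate addition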
Numbers without * were called inactive; i = inactive; nt = not tested or not shown.

SMILES	M1 antagonist	M1 agonist	JNK3 inh	HER2 expr 66K	BAP1 block	HEK293 NFkB inh	M1 antag conf	mGluR4 antag
Fc1cccc(-c2cc3nc4c(c(N5CCOCC5)n3n2)CCCC4)c1	0.23	0.52	3	105	i	15	nt	nt
COc1ccc(C(=O)N2CCC(C(=O)Nc3ccccc3OC)CC2)cc1	-5*	0.19	0	84	i	28	644	249
COc1ccc(-n2c(COc3ccccc3)nnc2SCc2ccc(C#N)cc2)cc1	-3.3*	-0.079	2	109	i	13	565	252
COc1ccccc1-n1c(C)nnc1SCC(N)=O	-4.3*	0.2	-5	112	i	-10	486	233
COc1ccc(C(C)=O)c2c1OCCO2	-2.2*	0.13	0	73	i	3	633	236
CCCC1COC(Cn2cncn2)(c2ccc(C)cc2)O1 (configuration not stated)	-13*	1.2	1	86	i	1	667	245
CCC1(C)Cc2c(sc3c2c(=O)n(C)c2nnc(SCCc4ccccc4)n32)CO1 (configuration not stated)	-3.1*	-1	-1	127	i	21	489*	244
Cn1c(=O)c2c(nc(N3CCN(c4ccccc4)CC3)n2CCCc2ccccc2)n(C)c1=O	0.74	0.06	-1	52	i	13	nt	nt
CCCCOc1cccc(C(=O)Nc2ccc(N3CCN(CC)CC3)cc2)c1	-16*	0.12	-10	51	i	13	36*	254
Cc1nc(NC2=NCN(C3CCCCC3C)CN2)nc2ccccc12 (configuration not stated)	-4.9*	-1.3	2	76	i	10	258*	186
CCOc1ccc2nc(N3CCC(C(=O)N4CCN(C5CCCCC5)CC4)CC3)sc2c1	-2.9*	-2.2	5	44	i	0	378*	243
CN(C(=O)CSc1nc(-c2ccc(F)cc2)cs1)C1CCS(=O)(=O)C1 (configuration not stated)	-3.1*	-0.17	2	104	i	8	407	210
O=C(Cn1c(=O)oc2cc(S(=O)(=O)N3CCc4ccccc43)ccc21)NC1CCCC1	-4.3*	0.06	-1	96	i	6	503*	186
Cc1cccc(OCC(=O)Nc2ccc3c(c2)OCO3)c1C	-0.0038	0.07	2	113	i	7	nt	nt
CCOC(=O)c1cc(-c2ccccc2OC)no1	nt	nt	nt	nt	i	nt	nt	nt
Cn1c(NCC(O)c2ccccc2)nc2c1c(=O)n(Cc1ccc(Cl)c(Cl)c1)c(=O)n2C (configuration not stated)	0.19	0.32	-1	49	i	nt	nt	nt
CCN(CC)CC(=O)Nc1ccc(C)cc1C	nt	nt	nt	nt	i	nt	nt	nt
Cc1cc(NC(=O)CCC(=O)N(CCC(C)C)C(C(=O)NC2CCCC2)c2cccnc2)no1 (configuration not stated)	-0.82	0.3	-4	85	i	20	nt	nt
Cc1ccc(-c2c(C(=O)N3CCOCC3)oc(=O)c3ccccc23)cc1	1.3	1.8	0	86	i	0	nt	nt
Cc1cccc2cc(C#N)c(NCCNC(=O)NC3CCCCC3)nc12	0.73	0.51	-4	97	nt	6	nt	nt
Cc1nnc(C)c2c(C)n(Cc3ccc4c(c3)OCO4)c(C)c12	-4.5*	0.25	3	114	i	11	535*	203
Cc1c(NC2=NC3(CCCCC3)Cc3ccccc32)c(=O)n(-c2ccccc2)n1C	-2.7*	-0.067	0	96	i	11	62*	200
Cc1cnc(NC(=O)COc2ccccc2)s1	1.5	0.78	-1	91	i	-29	nt	nt

From PubChem
